Assay results taken from PubChem BioAssay AID2770 (The Scripps Research Institute Molecular Screening Center, 2010).
The source made the active and inactive calls. No rule for the calls is given here.

Tests used:
Experiment in all cases: agonist activity on off-target TRP channel panel – cell-based, Fura-2 calcium ratio, transfected HEK293, SAR round 1, selectivity assay for TRPML3 agonist project, profiling panel (AID 2770)
HEK cells = conditions: HEK293 transfected TRP channels, at 10 µM, hits give high values
In short: (§1)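 System: HEK293 cells transiently expressing human, mouse or zebrafish TRP channels, or mock-transfected; Quantity: 20-30 cells imaged per experiment; Medium: HEPES-buffered bath solution at pH 7.4; Schedule: compound perfusion 20-25 h post-transfection, then 2 min calcium imaging; Measured by: ratiometric fluorescence imaging with 4 µM fura-2-AM calcium dye; Replication: n ≥3 independent experiments.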

[1] = target: Ion channel NompC (Danio rerio) (UniProt Q7T1G6); conditions: HEK293 transfected TRP channels, drTRPN1
In short: as §1

hTRPM2 = conditions: HEK293 transfected TRP channels
In short: as §1

hTRPA1 = conditions: HEK293 transfected TRP channels
In short: as §1

[2] = target: Mucolipin-1 (Homo sapiens) (UniProt Q9GZU1); conditions: HEK293 transfected TRP channels
Chain of Mucolipin-1 (Homo sapiens) (Q9GZU1 whole entry, looked up): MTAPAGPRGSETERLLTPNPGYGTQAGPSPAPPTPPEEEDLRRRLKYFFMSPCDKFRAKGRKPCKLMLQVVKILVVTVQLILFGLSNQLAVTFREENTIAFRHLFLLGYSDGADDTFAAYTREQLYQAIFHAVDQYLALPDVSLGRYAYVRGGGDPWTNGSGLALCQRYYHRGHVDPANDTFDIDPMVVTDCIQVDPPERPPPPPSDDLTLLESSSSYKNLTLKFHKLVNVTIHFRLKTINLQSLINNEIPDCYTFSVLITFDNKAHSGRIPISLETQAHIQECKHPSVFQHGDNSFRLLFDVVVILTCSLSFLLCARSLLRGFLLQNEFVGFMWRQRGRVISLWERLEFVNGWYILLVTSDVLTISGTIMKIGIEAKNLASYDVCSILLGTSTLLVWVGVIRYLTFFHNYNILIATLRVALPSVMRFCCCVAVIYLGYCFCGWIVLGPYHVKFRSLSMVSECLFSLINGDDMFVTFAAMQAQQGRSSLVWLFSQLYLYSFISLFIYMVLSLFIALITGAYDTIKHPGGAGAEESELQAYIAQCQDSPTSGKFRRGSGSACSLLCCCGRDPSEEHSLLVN
In short: as §1

mTRPV2 = conditions: HEK293 transfected TRP channels
In short: as §1

mTRPML2 (mucolipin 2) = conditions: HEK293 transfected TRP channels
In short: as §1

hTRPC3 = conditions: HEK293 transfected TRP channels
In short: as §1

[3] = hTRPML1 (NC) plasma membrane variant

Row | outcome [1] | outcome (hTRPM2) | outcome (hTRPA1) | outcome ([2]; hTRPML1) | outcome [2, 3] | outcome (mTRPV2) | outcome (hTRPC3) | SMILES | Fura-2 340/380 ratio change (HEK cells) | outcome (mTRPML2 (mucolipin 2))
1 | inactive; selective for TRPML3 | inactive; selective for TRPML3 | inactive; selective for TRPML3 | inactive; selective for TRPML3 | inactive; selective for TRPML3 | inactive; selective for TRPML3 | inactive; selective for TRPML3 | Cc1ccc(S(=O)(=O)n2nccc2-c2c(-c3ccc(Cl)cc3)noc2C)cc1 | -0.005 (inactive) | inactive; selective for TRPML3
2 | inactive; selective for TRPML3 | inactive; selective for TRPML3 | inactive; selective for TRPML3 | inactive; selective for TRPML3 | inactive; selective for TRPML3 | inactive; selective for TRPML3 | inactive; selective for TRPML3 | CCOc1ccc(S(=O)(=O)N2CCCCCC2)c2ccccc12 | -0.011 (inactive) | inactive; selective for TRPML3
3 | inactive; selective for TRPML3 | inactive; selective for TRPML3 | inactive; selective for TRPML3 | inactive; selective for TRPML3 | inactive; selective for TRPML3 | inactive; selective for TRPML3 | inactive; selective for TRPML3 | CC1CCN(S(=O)(=O)c2ccc(C(C)C)cc2)CC1 | -0.008 (inactive) | inactive; selective for TRPML3
